Test system: MS2 coat protein
Test: apparent Kd, MS2 coat protein; higher = weaker binding; RNA-MaP array; FMN 200 µM where present
Summary of the method: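 Stalled E. coli RNA polymerase produced the designs on Illumina sequencing-chip clusters. SNAP-549-labelled MS2 coat protein was added from 0.7 or 1.5 nM, doubling to 3 µM, without and then with constant ligand, in 100 mM Tris-HCl pH 7.5, 80 mM KCl, 4 mM MgCl2, BSA, DTT, yeast tRNA and Tween-20. The apparent Kd is the median of filtered per-cluster fits of green signal normalised to red-channel RNA signal and control-cluster median Fmax.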

[1] = designed as: ON switch for flavin mononucleotide, no ligand
[2] = ligand present: flavin mononucleotide, designed as: ON switch for flavin mononucleotide
[3] = designed as: OFF switch for flavin mononucleotide, no ligand
[4] = ligand present: flavin mononucleotide, designed as: OFF switch for flavin mononucleotide

| Sequence | apparent Kd [1] [nM] | apparent Kd [2] [nM] | apparent Kd [3] [nM] | apparent Kd [4] [nM] |
| --- | --- | --- | --- | --- |
| AGAUGGUAUAUAGGAUAUCAUGUGCAAACAUGAGGAUCACCCAUGUAGAGACGUCAGUUUAAUAAUGAGAAGGAUAUACCAUCU | 31.9 | 14.4 | – | – |
| AGCAAGUAUACAUGAGGAUCACCCAUGUUUUUUAGGGUUUUCAGAAGGUACAUUUUGAGAUAGAGUAAGGAUAUGAAAUAUGCG | 101 | 45.7 | – | – |
| AGCAGACGAGGAUAUAGAUUAAAUGACAUGAGGAUCACCCAUGUGAUCGAUCUAUUUUAUUUAGAAGGUGUCUGCU | – | – | 18.1 | 32.3 |
| AGCAGACGAGGAUAUAGAUUUGUUAACAUGAGGAUCACCCAUGUGAUCGAUUUUUCAUAUUUAGAAGGUGUCUGCU | – | – | 83.3 | 392 |
| AGCAUGUUUACAUGAGGAUCACCCAUGUUUAUUUAGGAUUUCAGAAGGUACAAUUUGUGUUAGAGUAAGGAUAUGAUAUAUGCG | 12 | 8.48 | – | – |
| AGCCCUAAUGUCAGGAUAUGCAUCCUUAAUGGACGGCAGAAGGGACAUGAGGAUCACCCAUGUAAAUAGAAAUU | – | – | 34.8 | 146 |
| AGCCGCUUAGGAUAUACCUAGAUUCUUCCGCGCUGUACGGUACAUGAGGAUCACCCAUGUAGAAGGAGGUGGCA | – | – | 23.5 | 29.7 |
| AGCGGCGCAGACCACCGCAAAACCAGAAGGACAUGAGGAUCACCCAUGUAACAAAACAGGGCGAUGUAGGAUAUGGCAAACCCA | – | – | 16.3 | 18.8 |
| AGCGUACAAGCUAACAUGAGGAUCACCCAUGUGGUCUCAUGCGAGGAUAUCGGGAAGGAGGAUUCCGAGAAGGUGCGGUGAGCC | 182 | 43.8 | – | – |
| AGCUAAGAGUUAAUUGUGACAGUGAGAAGGCAAUAGUUUGUGACCGACAUGAGGAUCACCCAUGUUGAGGAUAUCACUAGCUAC | – | – | 6.83 | 19.4 |
| AGCUAGUACCGAGGAUAUACAUACAUGAGGAUCACCCAUGUAUACAUGAACAAUUGAGACUACAUGUAGAAGGCGGUACUAGCA | 49.9 | 18.6 | – | – |
| AGCUAGUACGAAGGAUAUACAAACAUGAGGAUCACCCAUGUAUACAUGGUUUGAUGAGACUACAUGUAGAAGGUCGUACUAGCA | 506 | 796 | – | – |
| AGCUAGUCAGGAUAUACGAACAUGUCAAAAGACGUGAAAGGACAUGAGGAUCACCCAUGUAGAAGGGACUAGCA | – | – | 21.4 | 46.9 |
| AGCUAGUCAGGAUAUACGAACAUGUCAUUAGACGUGAAGGGACAUGAGGAUCACCCAUGUAGAAGGGACUAGCA | – | – | 40 | 134 |
| AGCUCCGCUCGAGGAUAUAGCUGCAUGUAGUGUCCUGAGGCACAUGAGGAUCACCCAUGUGUAGGCUAGAAGGCGACGGACAUU | – | – | 43.3 | 152 |
| AGCUGGUGACAGCAAGAAAGUUCACAUGAGGAUCACCCAUGUAGAAGGCUGUACGGUUACCGUACAGAGGAUAUACAUAGAAAG | – | – | 19.9 | 31.5 |
| AGCUGUGGCCGAGGAUAUCUAGCUUCAAUAACCGAAAUAUAAUCGGACAUGAGGAUCACCCAUGUAGAGAAGGCGGUCUCAGCA | – | – | 29.6 | 29.6 |
| AGCUGUGGCCGAGGAUAUCUAUCCAAUAAAACCGAAAUAUAAUCGGACAUGAGGAUCACCCAUGUAGAGAAGGCGGUCUCAGCA | – | – | 22.4 | 30.5 |
| AGCUGUGGCCGAGGAUAUCUGAAACUCAAAACCGAAAUAUAAUCGGACAUGAGGAUCACCCAUGUAGAGAAGGCGGUCUCAGCA | – | – | 165 | 307 |
| AGCUUCGGUGUCAGGAUAUGGGAAAGGGAACUUACCCAGAAGGGACAUGAGGAUCACCCAUGUGGCUUGACAUG | – | – | 45.3 | 109 |
| AGGAAGUAAAGAGACAUGAGGAUCACCCAUGUGACUGCAUCACAGGAUAUGUCGAGCGAAGCACAACAGAAGGGUGAUCAGGGC | 65.2 | 120 | – | – |
| AGGAAGUGAGGAUAUGCAGUGGCCUGUAGACGCAAGCACUUGUAGAAGGCACAUGAGGAUCACCCAUGUUUAAA | – | – | 35.8 | 34.2 |
| AGGAAGUUAGGAUAUGCUGCUCGUCACUUGCGUGAUGAGUAGCAGAAGGAACAUGAGGAUCACCCAUGUAAAAA | – | – | 27.7 | 22.2 |
